Rce1 inhib – yeast Ras-converting enzyme inhibition; Q03530; yeast membranes, quenched prenylated peptide cleavage fluorescence; calls only; hit rate 0.27% among 290,000; AID 2563;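 active = fall in fluorescence gain of 50% or more versus controls, with final raw signal at or below 3038400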
Target sequence (Q03530 whole entry, looked up): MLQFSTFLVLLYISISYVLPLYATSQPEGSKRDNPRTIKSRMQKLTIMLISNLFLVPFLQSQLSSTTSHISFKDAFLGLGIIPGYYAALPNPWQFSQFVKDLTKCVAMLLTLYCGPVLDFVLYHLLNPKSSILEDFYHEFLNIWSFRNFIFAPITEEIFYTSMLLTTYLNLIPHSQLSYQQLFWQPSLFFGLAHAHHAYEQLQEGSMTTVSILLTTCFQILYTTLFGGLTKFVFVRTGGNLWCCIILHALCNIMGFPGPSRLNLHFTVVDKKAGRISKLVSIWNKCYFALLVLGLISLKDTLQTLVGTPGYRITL
MIN6 prolif – MIN6 beta-cell proliferation induction; proliferation, % at 10 µM; hit rate 0.29% among 330,000; AID 2380; MIN6 cells proliferation, ATPlite luminescence, 48 h; cells starved in 0.2% serum; 100% = growth in 10% serum;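 active = compounds whose signal lies at least 3.5 SD above the mean of all wells on their plate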
PG9 binder – small molecules binding HIV-1 gp120 antibody PG9. TR-FRET gp120-PG9 antibody binding. inhibition, % at 6.7 µM. hit rate 0.43% among 360,000; in the data active = inhibition above about 8.5%
NR1D1 modulator – modulates human Rev-erb alpha binding to DNA. hit rate 0.79% among 370,000. activity, % at 10 µM. Rev-erbα–FITC-DNA binding, fluorescence polarization, 90 min;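 active = activity above about 14%, limit read from the data; passing the limit was not always enough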
CR mimetic SO – yeast age-related superoxide inhibition as caloric restriction mimetic. S. cerevisiae aged cells, superoxide DHE fluorescence; stronger effect = lower value. AID 2690. superoxide response (% of plate mean), % at 10 µM. hit rate 0.18% among 330,000;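 active = superoxide response under a set limit, about three screen SD below normal, cut at about 65% in these data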;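 also: yeast aged for seven days with compound at 30 °C before DHE staining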
UCH37 inh – human UCH37 deubiquitinating enzyme inhibition; Q9Y5K5; purified proteasome/UCH37, Ub-AMC cleavage fluorescence; inhibition, % (no concentration beside the values); hit rate 0.33% among 330,000; AID 588478;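 active = mean inhibition over replicate wells above about 20%, limit read from the data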
Target sequence (Q9Y5K5 whole entry, looked up): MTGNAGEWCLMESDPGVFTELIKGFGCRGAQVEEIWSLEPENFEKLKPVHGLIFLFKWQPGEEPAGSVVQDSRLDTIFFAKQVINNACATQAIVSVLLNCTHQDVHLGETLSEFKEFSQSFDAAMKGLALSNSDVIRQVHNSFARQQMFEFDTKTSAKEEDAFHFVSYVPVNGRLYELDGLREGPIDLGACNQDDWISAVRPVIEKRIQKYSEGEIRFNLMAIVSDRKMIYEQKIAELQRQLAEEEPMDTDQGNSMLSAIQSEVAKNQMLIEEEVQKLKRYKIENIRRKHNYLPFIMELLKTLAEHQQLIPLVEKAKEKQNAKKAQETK
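system = Proteasome-associated human UCH37 deubiquitinase | amount = 0.15 nM proteasome as dispensed | medium = pH 7.4 Tris-HCl (50 mM) with ovalbumin, ATP-MgCl2, DTT | incubation = 30 min preincubation with enzyme, 25 min cleavage at room temperature | detection = AMC fluorescence 355/460 nm | read-out basis = percent inhibition | controls = no-proteasome and no-compound wells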
Numbers stand for hits; 0 = inactive; - = no result shown; + = active, no number; ! = not active in a repeat. A selection: hits, their analogues and other compounds. The true share with any hit is near 1.9%.

SMILES	Rce1 inhib	MIN6 prolif	PG9 binder	NR1D1 modulator	CR mimetic SO	UCH37 inh
Cc1ccc(NC(=O)CCC(=O)NN=Cc2ccc(O)cc2)cc1	-	-	-	-	-	0
CC1CCC/C(=C\Nc2ccccc2C(=O)O)C1=O (centres undefined)	+	0	0	0	0	0
COC(=O)c1sc2cnccc2c1N	+	0	0	0	0	0
Cc1snc(S(=O)(=O)C(C#N)=NNc2ccccc2)c1C#N	-	-	-	-	-	0
CCN(CC)CCn1c2ccccc2c2cnc(N=CN(C)C)c(C#N)c21	+	0	0	0	0	0
CCOCCCNC1=C(Cl)C(=O)c2ccccc2C1=O	0	0	0	0	0	24.0
CCOC(=O)C1CCN(C2=C(NS(=O)(=O)c3ccc(Br)cc3)C(=O)c3ccccc3C2=O)CC1	0	0	0	0	0	23
Fc1ccc(C=NNc2nn[nH]n2)cc1	-	-	-	-	-	0
COC(=O)NNC(=O)COc1ccc2ccccc2c1Br	0	0	0	0	0	0
C=CCOC(=O)C1=C[C@@H](c2ccc(Br)cc2)C[C@@H](OCCCCO)O1	0	0	0	0	0	0
CN(C)C(=O)COc1ccc2ccc(=O)oc2c1	+	0	0	0	0	0
COc1cc(NC(=O)C/C(C)=N/NC(=O)c2cccc(O)c2)c(OC)cc1Cl	+	0	0	0	0	-
CCOC(=O)C(=NNc1ccccc1Cl)N1CCN(Cc2ccccc2)CC1	-	-	-	-	-	0
COC(=O)C1=CNC=C(C(=O)OC)C1c1cccc2ccccc12	+	0	0	0	0	0
NC(=NCCCCCCN=C(N)/N=C(\N)Nc1ccc(Cl)cc1)/N=C(\N)Nc1ccc(Cl)cc1	+	0	0	0	0	0
O=c1c2[nH]c3ccc(Cl)cc3c2ncn1CCN1CCCCC1	-	0	0	0	0	0
CCN(CC)C(=O)C1CCCN(C(=O)CCn2nnnc2CN2CCOCC2)C1 (centres undefined)	-	0	0	0	0	0
COC(=O)c1ccncc1N	0	0	0	-	0	0
CCC(O)CC(C(=O)NNc1ccccc1)C(=O)NNc1ccccc1 (centres undefined)	0	0	0	0	0	30
CCOc1ccc(NC(=O)c2ccc3c(SCC(=O)O)c4c(nc3c2)CCCC4)cc1	0	0	0	0	0	0
N#Cc1nnn2c1nc(N)c1c(F)cccc12	0	0	0	0	0	0
CC(=O)OC1CCC2(C)C(COc3ccc4ccc(=O)oc4c3)C(C)(O)CCC2C1(C)C (centres undefined)	+	0	0	0	0	0
COc1ccccc1Oc1coc2c(CN3CCOCC3)c(O)ccc2c1=O	0	0	0	0	0	0
COC(=O)NN=Cc1c(C)c(C(=O)c2ccc(F)cc2)n2ccccc12	-	-	-	-	-	0
COc1cccc2cc(C(=O)C3=C(O)C(=O)N(CCN4CCOCC4)C3c3ccc(C)o3)oc12 (centres undefined)	0	0	0	0	0	0
SMILES	Rce1 inhib	MIN6 prolif	PG9 binder	NR1D1 modulator	CR mimetic SO	UCH37 inh
Cc1ccccc1NS(=O)(=O)c1ccc(C(=O)NCC(c2ccco2)N2CCCCC2)cc1 (centres undefined)	0	0	0	0	0	0
O=C(Nc1ccc2c(c1)OCO2)C1COc2ccccc2O1 (centres undefined)	0	0	0	0	0	0
Cc1ccccc1NC(=O)NC1(C(=O)NCCCN2CCOCC2)CCCCC1	0	0	0	0	0	34.9
Cc1cccc(-c2oc3ccccc3c2C#CCCCCO)c1	+	0	0	0	0	-
CCOC(=O)c1sc2nc[nH]c(=O)c2c1C	0	0	0	0	0	0
CSc1nc(C)c2c(n1)N(c1ccc(F)cc1)CC2	0	0	10	0	0	0
O=C(COC(=O)c1ccccc1NCc1ccco1)Nc1ccc2c(c1)OCO2	0	0	0	0	0	0
CC1COc2c(N3CCN(C)CC3)c(F)cc3c(=O)c(C(=O)O)cn1c23 (centres undefined)	+	0	0	0	0	0
O=C(C1=C[C@@H](c2ccc(Br)cc2)C[C@@H](OCCCCO)O1)N1CCN(Cc2ccc3c(c2)OCO3)CC1	0	0	0	0	-	29.9
O=C(NN=Cc1cc(Br)cs1)c1ccncc1	-	-	-	-	-	0
CC(C)Cc1ccc(C(=NO)C(=O)O)s1	-	-	-	-	-	0
COc1ccc2cc(C(=O)C3CCCN(C(=O)CCc4cnn(C)c4)C3)ccc2c1 (centres undefined)	+	0	0	0	0	0
CON=C(CS(=O)(=O)Cc1ccccc1Cl)c1ccc(Cl)cc1Cl	-	-	-	-	-	0
CCCOc1ccc(C(=O)Nc2ccc(S(=O)(=O)Nc3cc(C)nc(C)n3)cc2)cc1	0	0	0	0	62	0
CN1CCN(C(=O)c2ccc(-c3cccs3)s2)CC1	+	0	0	0	0	-
CC(=NNc1ccc(C(=O)O)cc1)c1ccc(O)c(O)c1O	-	-	-	-	-	20.8
CN1CCN(N=Cc2ccc(OCc3ccccc3)cc2)CC1	-	-	-	-	-	0
COc1cccc(-c2nc(C(N)=O)c3[nH]c(=O)n(-c4ccccc4)c3n2)c1OC	0	0	0	0	0	0
CC(=O)Nc1ccc(S(=O)(=O)n2nc(-c3ccc(C)cc3)nc2N)cc1	0	0	0	0	0	0
O=C(c1ccccc1)N1CCN(C(=O)c2cc3ccccc3o2)CC1	0	0	0	0	0	27
COc1ccc(CCC(=O)Nc2ccc(-c3noc(-c4ccc(OC)c(OC)c4)n3)cc2)cc1	0	0	0	0	0	0
Cc1ccccc1CS(=O)(=O)CCC(=O)NCCCN1CCN(c2ccccc2F)CC1	0	0	0	0	0	33
COc1cccc(CN2C(=O)C(C)N(C(=O)c3c(F)cccc3F)c3ccccc32)c1 (centres undefined)	0	0	0	0	0	0
CCc1cc(=O)oc2cc(OCC(=O)N3CCC(C(=O)O)CC3)ccc12	+	0	0	0	0	0
CCCC[n+]1ccn(C2=C([O-])c3ccccc3C(=O)/C2=N\S(=O)(=O)c2ccc(Br)cc2)c1	0	0	0	0	0	0
SMILES	Rce1 inhib	MIN6 prolif	PG9 binder	NR1D1 modulator	CR mimetic SO	UCH37 inh
C#CCNC(=O)C1=C[C@@H](C2CCCCC2)C[C@@H](OCc2ccc(CO)cc2)O1	+	0	0	0	-	0
Nc1c(N2CCCC2)cc(Cl)c2nonc12	0	0	-	-	0	87
COc1cccc(C2CC(c3ccc(Br)cc3)=NN2C(=O)c2ccncc2)c1OC (centres undefined)	+	0	0	0	0	0
COc1cc(C(=O)C(=O)c2ccc(O)c(OC)c2)ccc1O	0	0	0	0	0	21
COc1cc(C(C(=O)NC2CCCC2)N(Cc2ccco2)C(=O)c2snc(C(N)=O)c2N)cc(OC)c1OC (centres undefined)	0	0	0	0	0	0
O=C(CC(Nc1ccc(F)cc1)c1ccccc1)c1ccccc1 (centres undefined)	+	0	0	0	0	0
Nc1ccc(N2CCCCC2)cc1N1CCCCC1	0	0	0	0	0	0
Cc1ccoc1C(=O)NCCNC(=O)c1occc1C	0	0	0	0	0	0
Cc1nc2ccccc2c(=O)n1N=Cc1c(O)ccc2ccccc12	-	-	-	-	-	0
CCOC(=O)c1c(NC(=O)c2ccn(CC)n2)sc2c1CCCC2	0	0	0	0	0	0
CC(Oc1ccc2c3c(c(=O)oc2c1)CCCC3)C(=O)NC1CC(C)(C)NC(C)(C)C1 (centres undefined)	+	0	0	0	0	0

Bioassay records from PubChem.
